The source of these data is ChEMBL document CHEMBL1141456, “Ca2+ channel alpha2-delta ligands for the treatment of neuropathic pain” (J Med Chem, 2007).

The nature of series [1]: Displacement of [3H]gabapentin from alpha2-delta calcium channel in pig brain. Details: species or system Sus scrofa. The gist of the method:
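Competition binding of [3H]gabapentin to partially purified pig forebrain membranes. IC50, in nM, is the concentration giving half-maximal inhibition of specific [3H]gabapentin binding.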
(Displacement assays read how much labelled ligand stays bound in the presence of the test substance.)

Series [2] in a line: Dissociation constant, pKa of the compound. In kind it is physicochemical.

Structures are written as SMILES. Where only a bound is given, the exact number is not on record here.

As to `NCC1(Cc2n[nH]c(=O)o2)CCCCC1`, the IC50 (usually the concentration that gives 50% inhibition) in series [1] is greater than 10000 nM. Also, in series [2], the pKa (commonly the pH at which an ionisable group is half protonated) was 7.18. In the case of `NCC1(Cc2nnn[nH]2)CCCCC1`, in series [1], the IC50 came out at 100 nM. Same read-out and setting: the figure for `Cn1nnnc1CC1(CN)CCCCC1` is greater than 10000 nM. Same read-out and setting: the figure for `NCC1(Cc2nnn[nH]2)CCCCCC1` is 100 nM. For `CC(C)CC(CN)c1nnn[nH]1` (stereo not given), the IC50 in series [1] was 170 nM. The compound further had a pKa in series [2] of 3.74. `NCC1(Cc2noc(=O)[nH]2)CCCCC1` showed a pKa in series [2] of 5.24. For `NCC1(CC(=O)O)CCCCC1` [GABAPENTIN], in series [1], the IC50 was 87 nM. Moreover, the pKa in series [2] is 4.1.
